Entries after “also recorded” stand apart in the source; their conditions may differ. Like-named read-outs stand apart in the source and are kept apart here. One block for each compound: values may come before it.
What was measured:
[1] = Summary of clinical safety and tolerability in phase I SAD and MAD studies; format: in vivo, human
Method in brief: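 Healthy volunteers received oral ALZ-801 as capsule or tablet, fasted or fed, in single and multiple-dose placebo-controlled studies. AEs were logged from first dose to discharge and at a follow-up call, then coded with MedDRA v18.1. QTc and safety laboratory tests were monitored against withdrawal criteria. Summaries are given as cases or cases (%).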

[2] = Phase I multiple ascending dose study of ALZ-801 capsule and tablet; format: in vivo, human; conditions: plasma; for Tmax / half-life / AUC / Cmax: both, human, oral; for half-life: t ½; for Cmax: C max; for lower C max for 265 mg tablet than 256.5 mg capsule: fed state
[3] = Single-dose ALZ-801 immediate-release tablet PK and food effect study; format: in vivo, human; conditions: plasma; for Cmax: C max
[4] = Urine drug recovery, renal clearance and estimate of oral bioavailability; format: in vivo, human; conditions: Cohort D, 24-h urine; for CL renal: both, human, urine and plasma, oral, 265 mg, CLr, mean ± SD
Method in brief: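 Cohort D: 265 mg immediate-release tablet in the fed state (meal 30 min pre-dose), once on day 1, twice daily days 2–6, once on day 7. Urine was collected over 24 h on days 1 and 7 and assayed by LC-MS (LLOQ 30 ng/mL ALZ-801, 100 ng/mL tramiprosate). Renal clearance was calculated as Ae divided by plasma AUC24.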

[5] = Drug substance properties; format: physicochemical
[6] = cited from earlier work; for ADAS-cog difference compared with placebo: oral tramiprosate
[7] = test system: brain amyloid plaque load; conditions: chronic oral treatment, TgCRND8 mice; cited from earlier work
[8] = biological target: T1, organic anion transporter (OAT) 1 (Homo sapiens, UniProt Q4U2R8); assay: Effect on renal transporters; format: in vitro ADME; conditions: concentrations up to 100 mM; data on file
T1 sequence (Q4U2R8 1-563): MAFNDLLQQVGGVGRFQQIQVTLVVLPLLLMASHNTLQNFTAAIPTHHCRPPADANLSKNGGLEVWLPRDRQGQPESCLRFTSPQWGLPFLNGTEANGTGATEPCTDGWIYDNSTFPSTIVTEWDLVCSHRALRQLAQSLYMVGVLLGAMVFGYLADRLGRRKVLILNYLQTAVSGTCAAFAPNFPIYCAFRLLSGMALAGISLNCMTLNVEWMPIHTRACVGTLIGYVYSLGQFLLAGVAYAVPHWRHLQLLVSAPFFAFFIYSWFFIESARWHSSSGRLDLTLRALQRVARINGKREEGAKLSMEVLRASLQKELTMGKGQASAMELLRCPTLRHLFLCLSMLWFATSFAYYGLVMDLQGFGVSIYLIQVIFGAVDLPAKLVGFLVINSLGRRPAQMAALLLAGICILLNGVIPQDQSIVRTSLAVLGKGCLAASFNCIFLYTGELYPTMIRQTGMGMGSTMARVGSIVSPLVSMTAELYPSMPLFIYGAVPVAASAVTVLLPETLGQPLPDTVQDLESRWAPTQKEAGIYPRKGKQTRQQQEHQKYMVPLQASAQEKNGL

Aβ oligomers = conditions: 1000-fold excess of tramiprosate, IMS-MS; cited from earlier work
OAT3 = biological target: T2, OAT3 (Homo sapiens, UniProt Q8TCC7); assay: Effect on renal transporters; format: in vitro ADME; conditions: concentrations up to 100 mM; data on file
T2 sequence (Q8TCC7 1-542): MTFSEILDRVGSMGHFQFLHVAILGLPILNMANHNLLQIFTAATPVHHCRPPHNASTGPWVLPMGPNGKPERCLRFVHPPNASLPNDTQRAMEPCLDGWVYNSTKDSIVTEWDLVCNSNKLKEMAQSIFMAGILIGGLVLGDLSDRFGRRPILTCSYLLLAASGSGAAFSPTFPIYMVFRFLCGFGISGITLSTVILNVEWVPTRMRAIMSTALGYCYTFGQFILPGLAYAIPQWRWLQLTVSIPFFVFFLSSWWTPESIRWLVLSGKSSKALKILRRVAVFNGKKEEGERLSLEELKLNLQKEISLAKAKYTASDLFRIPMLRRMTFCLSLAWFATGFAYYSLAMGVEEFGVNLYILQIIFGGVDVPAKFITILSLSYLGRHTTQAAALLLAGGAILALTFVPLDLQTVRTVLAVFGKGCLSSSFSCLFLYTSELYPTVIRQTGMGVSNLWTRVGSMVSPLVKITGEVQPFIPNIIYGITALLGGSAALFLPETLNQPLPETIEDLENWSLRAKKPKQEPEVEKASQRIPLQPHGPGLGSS

[9] = Phase I single ascending dose study of ALZ-801 loose-filled capsule; format: in vivo, human; conditions: both, human, plasma, oral, 100 mg, Plasma tramiprosate t ½, mean ± SD
Method in brief: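 Single fasted oral loose-filled capsules; 172 mg in 36 healthy subjects over 50 y (parallel, randomized 1:1:1), 300 mg in 15 subjects over 50 y. Plasma sampled over 48 h into K3 EDTA on ice, spun 2000g 10 min 4 °C, stored at or below −20 °C. LC-MS assay; non-compartmental analysis; Tmax as median (range).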

[10] = Bridging clinical dose analysis and projection of brain drug exposure; set-up: species or system human; conditions: for projected plasma tramiprosate AUC12: oral ALZ-801 265 mg twice daily, steady state
Method in brief: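 Projected from human plasma tramiprosate AUC after oral tablet: linear regression of steady-state dose vs AUC for 205 and 342 mg fed, with accumulation factor from Study 2 day 7/day 1 and modelled Study 3 data. Benchmark was the plasma AUC12 of the earlier 150 mg twice-daily tramiprosate trial. Brain exposure scaled by rodent brain/plasma ratio (14C-tramiprosate, single and steady-state).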

[11] = 265 mg, AUC12, plasma, Day 1, fed, ALZ-801 tablet 265 mg (Cohort D), mean ± SD
[12] = 265 mg, AUC12, plasma, Day 7, fed, ALZ-801 tablet 265 mg twice daily (Cohort D), mean ± SD
[13] = 265 mg, AUC24, plasma, Day 1, fed, ALZ-801 tablet 265 mg (Cohort D), mean ± SD
[14] = 265 mg, AUC24, plasma, Day 7, fed, ALZ-801 tablet 265 mg twice daily (Cohort D), mean ± SD
[15] = 265 mg, Day 1, fed, ALZ-801 tablet 265 mg (Cohort D), mean ± SD
[16] = 265 mg, T max, Day 1, fed, ALZ-801 tablet 265 mg (Cohort D), mean ± SD
[17] = 265 mg, T max, Day 7, fed, ALZ-801 tablet 265 mg twice daily (Cohort D), mean ± SD
[18] = 265 mg, Day 7, fed, ALZ-801 tablet 265 mg twice daily (Cohort D), mean ± SD
[19] = 256.5 mg ALZ-801 capsules, day 1
[20] = repeated 256.5 mg ALZ-801 capsules, day 7
[21] = day 7 vs day 1, 171 and 256.5 mg capsules, fasted
[22] = 205 mg ALZ-801 tablets fed (Regimen C) vs fasted

Compound: CC(C)[C@H](N)C(=O)NCCCS(=O)(=O)O [ALZ-801, 3-(L-valyl) amino-1-propanesulfonic acid]
- tolerability ([1]; oral, capsule or tablet, healthy volunteers): well tolerated
- dose-limiting toxicity or maximum tolerated dose ([1]; over 2 weeks of dosing at doses up to 342 mg twice daily): no dose-limiting toxicity or maximum tolerated dose (MTD) was observed; also recorded: no dose-limiting toxicity was observed
- Tmax ([2]; 256.5 mg, T max, ALZ-801 capsule 171 and 256.5 mg, day 1, fasted): 0.5 h
- Tmax ([2]; 256.5 mg, Tmax, Cohort C, capsule, fed, 256.5 mg QD, Day 1, median (range)): ~1 h
- half-life ([2]; 256.5 mg, ALZ-801 capsule 171 and 256.5 mg, day 1, fasted): ~1 h
- AUC [2, 11]: 10300 ng·h/mL
- AUC [2, 12]: 11200 ng·h/mL
- AUC [2, 13]: 10300 ng·h/mL
- AUC [2, 14]: 11200 ng·h/mL
- Cmax [2, 15]: 4960 ± 2650 ng/mL
- Tmax [2, 16]: 2.45 ± 0.848 h
- Tmax [2, 17]: 2.11 ± 0.553 h
- half-life [2, 15]: 1.05 ± 0.16 h
- half-life [2, 18]: 1.11 ± 0.263 h
- Tmax ([2]; 340 mg, T max, day 14, dosing in the fasted state): ~0.5 h
- half-life ([2]; irrespective of dosing regimen and day): ~1 h
- lower C max in fed than fasted state [2, 19]: 25%
- lower C max for 265 mg tablet than 256.5 mg capsule ([2]; day 1): 22%
- lower C max in fed than fasted state [2, 20]: 30%
- half-life ([3]; human, oral): < 1 h
- Tmax ([3]; human, oral, 171 mg): 1 h
- Tmax ([3]; human, oral, 205 mg): 0.5 h
- Mean Ae ([4]; Day 1, ALZ-801 tablet 265 mg): 22.5 mg
- Mean Ae ([4]; Day 7, ALZ-801 tablet 265 mg): 24.1 mg
- CL renal ([4]; Day 1, ALZ-801 tablet 265 mg): 36.4 ± 10.7 mL/min
- CL renal ([4]; Day 7, ALZ-801 tablet 265 mg): 35.9 ± 19.9 mL/min
- pKa [5]: 7.69
- solubility ([5]; water): > 200 mg/mL

- effect on renal transporter [8]: no effect
- AUC [2, 11]: 3300 ± 608 ng·h/mL
- AUC [2, 12]: 4100 ± 687 ng·h/mL
- AUC [2, 13]: 3650 ± 670 ng·h/mL
- AUC [2, 14]: 5020 ± 859 ng·h/mL
- Cmax [2, 15]: 759 ± 163 ng/mL
- Cmax [2, 18]: 865 ± 172 ng/mL
- Tmax [2, 16]: 3.56 ± 0.88 h
- Tmax [2, 17]: 2.9 ± 0.603 h
- half-life [2, 15]: 8.94 ± 1.35 h
- half-life [2, 18]: 36.1 ± 4.15 h
- lower C max in fed than fasted state [2, 19]: approximately 13%
- accumulation ratio AUC12 [2, 21]: 1.3
- accumulation ratio C max [2, 21]: 1.2
- lower C max for 265 mg tablet than 256.5 mg capsule ([2]; day 1): approximately 12%
- lower C max for 265 mg tablets than 256.5 mg capsules ([2]; fed, day 7): 11%
- lower C max in fed than fasted state [2, 20]: ~18%
- half-life ([3]; human, oral, 171 mg): 12.9 h
- Tmax ([3]; human, oral, 205 mg): 1.5 h
- half-life ([3]; human, oral, 205 mg): 16.5 h
- AUC(0-t) ([3]; human, oral, 205 mg, AUCt, 205 mg ALZ-801 tablets, fed (Regimen C)): 2990 ng·h/mL
- Cmax ([3]; human, oral, 205 mg, 205 mg ALZ-801 tablets, fed (Regimen C)): 638 ng/mL
- Cmax ([3]; human, oral, 342 mg, 342 mg ALZ-801 tablets, fed (Regimen D)): 978 ng/mL
- delay of T max with food [3, 22]: approximately 30 min
- reduced C max with food [3, 22]: 17%
- fold increase in C max for 1.7-fold increase in dose ([3]; 342 mg (Regimen D) vs 205 mg ALZ-801 tablets, fed): 1.5 fold
- interindividual variability for exposure ([3]; ALZ-801 tablet, fed and fasted states): 20–35%
- effect on renal transporter (OAT3): no effect
- CL renal ([4]; Day 1, ALZ-801 tablet 265 mg): 201 ± 48.2 mL/min
- CL renal ([4]; Day 7, ALZ-801 tablet 265 mg): 194 ± 85.1 mL/min
- half-life ([9]; after tramiprosate LF capsule 100 mg): 5.9 ± 5.22 h
- half-life ([9]; after tramiprosate MR tablet 100 mg): 4.99 ± 2.66 h
- projected plasma tramiprosate AUC12 ([10]; fasted): approximately 4844 ng/mL h
- projected plasma tramiprosate AUC12 ([10]; fasted and fed combined): ~4502 ng·h/mL
- projected plasma tramiprosate AUC12 ([10]; fed): ~4360 ng·h/mL
- Projected brain average concentration (C ss,av) ([10]; projected steady state, ALZ-801 tablet 265 mg twice daily, humans, 14C method): approximately 550 nM
- brain:plasma ratio (brain penetration), steady state ([10]; rodent, 14C method, projected after steady-state dosing): ~ 40%
Compound: NCCCS(=O)(=O)O [tramiprosate, 3-amino-1-propanesulfonic acid]
- ADAS-cog difference compared with placebo ([6]; APOE4 carriers): 2 point
- ADAS-cog difference compared with placebo ([6]; APOE4 homozygous (APOE4/4) patients): 4 point
- CSF drug levels ([6]; oral tramiprosate 150 mg twice daily for 78 weeks): 60 nM
- mean plasma exposure AUC12 ([6]; tramiprosate 150 mg twice daily, 78 weeks, phase III): 4429 ng·h/mL
- reduction in brain amyloid plaque load [7]: ~ 30%
- formation of Aβ oligomers (Aβ oligomers): completely abrogated
- Mean Ae ([4]; Day 1, ALZ-801 tablet 265 mg): 44.0 mg
- Mean Ae ([4]; Day 7, ALZ-801 tablet 265 mg): 58.4 mg

Reference: paper PMC5814546 (Clinical Pharmacokinetics, 2017)
